Test [1] has as its target Mu-type opioid receptor (Rattus norvegicus, UniProt P33535). Briefly: Binding affinity for Opioid receptor mu 1 using [3H]DAGO in rat brain P2 synaptosomal preparation. It counts as tissue-based. An outline of the steps:
(§1)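 Competition binding at equilibrium, 2 h at room temperature, on rat brain P2 synaptosomes. Nonspecific binding with 2 μM unlabeled peptide. GF/C filtration and scintillation counting. Duplicates, five to eight doses, 3–5 repeats. Ki by Cheng–Prusoff.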

The target in test [2] is T1, Delta-type opioid receptor (Mus musculus, UniProt P32300). Put plainly: Concentration required to double the agonist concentration to achieve the original response for Opioid receptor delta 1. It counts as functional. To be noted: read-out: pA2 (converted). The gist of the method:
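Antagonism reported as pA2, the negative log of the molar antagonist concentration that doubles the agonist concentration needed for the original response. Measured in the δ bioassay, the electrically stimulated mouse vas deferens twitch preparation. n = 5–6.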

For test [3], the target named is Mu-type opioid receptor (Cavia porcellus, UniProt P97266). Put plainly: Opioid receptor mu 1 agonism in guinea pig ileum. It counts as functional, tissue-based. The gist of the method:
(§2)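 Isolated tissue bioassay: mouse vas deferens for δ, guinea pig ileum for μ. Field stimulation with bipolar rectangular pulses of supramaximal voltage. Inhibition of the electrically evoked twitch measured, and IC50 taken from concentration–response curves. [D-Ala2]deltorphin I (MVD) and dermorphin (GPI) were internal standards. Five to six separate assays.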

For test [4], the target named is Delta-type opioid receptor (Rattus norvegicus, UniProt P33533). Briefly: Binding affinity for Opioid receptor delta 1 using [3H]DPDPE in rat brain P2 synaptosomal preparation. It counts as tissue-based. An outline of the steps: as §1
Sequence of Delta-type opioid receptor (Rattus norvegicus, UniProt P33533) (P33533 whole entry): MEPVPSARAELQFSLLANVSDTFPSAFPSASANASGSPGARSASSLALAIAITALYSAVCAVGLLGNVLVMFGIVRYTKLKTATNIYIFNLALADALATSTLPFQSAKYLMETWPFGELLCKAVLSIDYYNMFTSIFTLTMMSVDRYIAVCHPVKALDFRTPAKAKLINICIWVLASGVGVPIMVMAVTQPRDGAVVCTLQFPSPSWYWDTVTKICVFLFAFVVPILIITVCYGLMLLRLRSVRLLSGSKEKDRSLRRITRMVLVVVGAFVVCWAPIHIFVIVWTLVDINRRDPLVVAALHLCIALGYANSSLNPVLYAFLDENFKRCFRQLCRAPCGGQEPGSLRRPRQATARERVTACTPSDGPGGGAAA
Test [5] has as its target Opioid receptors; mu & delta (Rattus norvegicus) (UniProt P33533+P33535). Put plainly: Receptor selectivity for the delta to mu opioid receptor. It counts as protein assay. The gist of the method:
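δ/μ ratio of Ki values from rat brain P2 synaptosome competition binding ([3H]DPDPE for δ, [3H]DAGO for μ; 2 h, room temperature). Ki calculated by Cheng–Prusoff.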

Test [6] has as its target T1, Delta-type opioid receptor. Put plainly: Opioid receptor delta 1 agonism in mouse vas deferens. It counts as functional, tissue-based. The gist of the method: as §2

The structures appear in SMILES notation.

T1 sequence (P32300 whole entry): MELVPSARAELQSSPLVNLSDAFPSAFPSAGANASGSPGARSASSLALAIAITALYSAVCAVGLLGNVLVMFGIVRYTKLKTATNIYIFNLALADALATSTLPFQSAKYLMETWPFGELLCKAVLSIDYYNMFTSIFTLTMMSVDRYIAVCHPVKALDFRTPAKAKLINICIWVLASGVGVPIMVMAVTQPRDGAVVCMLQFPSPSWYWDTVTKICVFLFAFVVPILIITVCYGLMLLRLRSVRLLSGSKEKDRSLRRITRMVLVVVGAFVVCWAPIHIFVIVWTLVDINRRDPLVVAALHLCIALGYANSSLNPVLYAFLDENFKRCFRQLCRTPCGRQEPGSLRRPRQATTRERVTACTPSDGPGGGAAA
Sequence of Mu-type opioid receptor (Rattus norvegicus, UniProt P33535) (P33535 whole entry): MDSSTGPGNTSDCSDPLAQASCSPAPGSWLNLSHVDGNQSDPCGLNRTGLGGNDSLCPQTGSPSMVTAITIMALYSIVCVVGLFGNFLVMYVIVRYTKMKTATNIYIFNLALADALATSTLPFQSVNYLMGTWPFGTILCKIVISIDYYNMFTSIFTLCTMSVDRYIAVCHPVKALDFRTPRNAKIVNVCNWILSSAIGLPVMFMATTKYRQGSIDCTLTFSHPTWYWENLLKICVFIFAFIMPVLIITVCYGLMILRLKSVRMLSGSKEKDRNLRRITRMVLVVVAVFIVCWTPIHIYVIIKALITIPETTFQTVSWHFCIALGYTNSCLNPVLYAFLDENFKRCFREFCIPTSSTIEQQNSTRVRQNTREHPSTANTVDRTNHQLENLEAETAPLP
Sequence of Mu-type opioid receptor (Cavia porcellus, UniProt P97266) (P97266 whole entry): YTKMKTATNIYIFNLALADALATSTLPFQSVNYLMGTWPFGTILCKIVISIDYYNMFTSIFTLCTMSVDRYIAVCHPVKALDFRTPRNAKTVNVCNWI
Sequence of Opioid receptors; mu & delta (Rattus norvegicus) (P33533 whole entry, looked up): as the sequence (P33533 whole entry) above
Sequence of Opioid receptors; mu & delta (Rattus norvegicus) (P33535 whole entry, looked up): as the sequence (P33535 whole entry) above

The Ki is the dissociation constant of the complex between target and ligand, obtained from inhibition or displacement. Broadly, the IC50 is the concentration at which inhibition is half-maximal. Lower therefore signals greater potency in that assay. For `Cc1cc(O)cc(C)c1C[C@@H](N)C(=O)NCCCCNC(=O)[C@@H](N)Cc1c(C)cc(O)cc1C`, the Ki was 0.041 nM on Mu-type opioid receptor [1] and 53.4 nM in test [4]. Besides, in test [2], the Kb was 1580 nM. Further, the IC50 is 5.33 nM at Mu-type opioid receptor [3] and over 10 µM in test [6]. Moreover, in test [5], the Ratio turned out to be 1300.

Consider `N[C@H](Cc1ccc(O)cc1)C(=O)NCCCCCCCCNC(=O)[C@@H](N)Cc1ccc(O)cc1`, for which the results for the Ki (at Mu-type opioid receptor [1]; in test [4]) were 399 nM and 6150 nM, respectively.

On to `Cc1cc(O)cc(C)c1C[C@@H](N)C(=O)NCCNC(=O)[C@@H](N)Cc1c(C)cc(O)cc1C`, for which the Ki at Mu-type opioid receptor [1] stood at 1.43 nM; in test [4] it was 116 nM. For the same molecule, in test [2], the Kb is 3160 nM. The half-maximal inhibitory concentration (IC50) on Mu-type opioid receptor [3] is 2840 nM; in test [6] it was over 10 µM. Besides, in test [5], the Ratio is 81.

Regarding `N[C@H](Cc1ccc(O)cc1)C(=O)NCCCCCCNC(=O)[C@@H](N)Cc1ccc(O)cc1`, the Ki on Mu-type opioid receptor [1] came to 410 nM; in test [4] it was 21900 nM. For the same molecule, the Ratio in test [5] was 53.

Consider `Cc1cc(O)cc(C)c1C[C@H](N)C(=O)NCCCCNC(=O)[C@H](N)Cc1ccccc1`, for which the figures for the Ki (at Mu-type opioid receptor [1]; in test [4]) were 0.52 nM and 62 nM, respectively. Besides, the Kb in test [2] was 3160 nM. Also, the IC50 on Mu-type opioid receptor [3] was 181 nM; in test [6] it was over 10 µM. In addition, in test [5], the Ratio is 119.

As for `N[C@H](Cc1ccc(O)cc1)C(=O)NCCNC(=O)[C@@H](N)Cc1ccc(O)cc1`, the figures for the Ki (on Mu-type opioid receptor [1]; in test [4]) were 648 nM and 8290 nM, respectively. Besides, in test [5], the Ratio was determined as 13.

As to `N[C@H](Cc1ccccc1)C(=O)NCCCCNC(=O)[C@@H](N)Cc1ccccc1`, the Ki on Mu-type opioid receptor [1] came out at 1530 nM; in test [4], 46200 nM. Also, the Ratio in test [5] amounted to 30.

With `Cc1cc(O)cc(C)c1C[C@H](N)C(=O)NCCCCNC(=O)[C@H](N)Cc1ccc(O)cc1`, the values for the Ki (at Mu-type opioid receptor [1]; in test [4]) were 0.38 nM and 133 nM, respectively. In addition, the Kb in test [2] is 5010 nM. The results for the IC50 (on Mu-type opioid receptor [3]; in test [6]) were 255 nM and over 10 µM, respectively. Further, the Ratio in test [5] was determined as 349.

For `Cc1cc(O)cc(C)c1C[C@@H](N)C(=O)NCCCCCCNC(=O)[C@@H](N)Cc1c(C)cc(O)cc1C`, the Ki at Mu-type opioid receptor [1] was 0.053 nM; in test [4], 46.1 nM. For the same molecule, the Kb in test [2] is 794 nM. Further, the IC50 at Mu-type opioid receptor [3] was 3.08 nM; in test [6] it was over 10 µM. In addition, the Ratio in test [5] turned out to be 870.

`N[C@H](Cc1ccc(O)cc1)C(=O)NCCCCNC(=O)[C@@H](N)Cc1ccc(O)cc1`: the Ki on Mu-type opioid receptor [1] is 309 nM; in test [4] it was 6500 nM. Besides, the Ratio in test [5] was 21.

In the case of `Cc1cc(O)cc(C)c1C[C@@H](N)C(=O)NCCCCCCCCNC(=O)[C@@H](N)Cc1c(C)cc(O)cc1C`, the Ki on Mu-type opioid receptor [1] was found to be 0.19 nM; in test [4], 14.8 nM. Also, the Kb in test [2] is 398 nM. Also, the IC50 is 53.7 nM on Mu-type opioid receptor [3] and over 10 µM in test [6]. Besides, in test [5], the Ratio was 78.

Source of the values: ChEMBL document CHEMBL1145848, “Unique high-affinity synthetic mu-opioid receptor agonists with central- and systemic-mediated analgesia” (J Med Chem, 2003).
